Assays:
healthy elderly subjects [1] = assay: Vital signs; assay type: in vivo, human
Procedure, shortened: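 Randomised, double-blind, placebo-controlled trial in healthy subjects aged ≥65 (n=48; 12 active:4 placebo per cohort, placebos pooled). Intranasal test compound 5.5, 11 or 22 mg or 0.9% NaCl b.i.d. for 7 days, 6 h between doses. The 11 mg active subjects later got one open-label oral 16 mg dose of the parent drug. Safety was tracked by TEAEs, nasal examination, vital signs, ECG and safety bloods.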

healthy elderly subjects [2] = assay: NeuroCart adaptive tracking test; assay type: in vivo, human; details: vs placebo, mean (confidence interval)
Procedure, shortened: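 Joystick task keeping a dot inside a moving circle. Circle speed rises while the dot stays inside and falls when it escapes. The score is % time tracked over 3.5 min, including a 0.5 min run-in. Testing was repeated over time, with extra sessions in the 22 mg cohort. Analysis was mixed-model ANOVA (treatment, time, treatment×time fixed; subject random; baseline covariate), reporting LSM difference versus placebo with CI.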

healthy elderly subjects [3] = assay: Visual verbal learning test; assay type: in vivo, human; details: for VVLT Delayed word recall correct / VVLT Delayed word recognition RT correct / VVLT Delayed word recognition correct / VVLT Word recall correct 1 / VVLT Word recall correct 2 / VVLT Word recall correct 3: vs placebo, mean (confidence interval)
Procedure, shortened: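 Thirty words were shown repeatedly, with immediate recall after each presentation. After 30 min, delayed recall and recognition among distractor words were tested. This test was not repeated within a day. Analysis was mixed-model ANOVA (treatment, day, treatment×day fixed; subject random), giving LSM difference versus placebo with CI.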

healthy elderly subjects [4] = assay: NeuroCart eye movements; assay type: in vivo, human; details: vs placebo, mean (confidence interval)
Procedure, shortened: (§1)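 NeuroCart tests were repeated over time during the 7-day b.i.d. intranasal dosing: eye movements, N-back with 3 working-memory-load conditions, pharmaco-EEG, and 100-mm VAS (Bond and Lader mood/alertness/calmness; nausea). In the 22 mg cohort, EEG at 30 min and 3 h post-dose was dropped. Analysis was mixed-model ANOVA (treatment, time, treatment×time fixed; subject random; baseline covariate), giving LSM difference versus placebo with CI.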

[5] = Plasma pharmacokinetics, non‐compartmental analysis; assay type: in vivo, human
[6] = CSF and plasma concentrations, Gln‐1062 11 mg vs 16 mg oral galantamine; assay type: in vivo, human
healthy elderly subjects [7] = assay: N‐back test; assay type: in vivo, human; details: vs placebo, mean (confidence interval)
Procedure, shortened: as §1

[8] = intranasal 20.0 mg/kg; cited from earlier work
[9] = cited from earlier work
[10] = 5.5 mg b.i.d. intranasal 7 days

Structure (SMILES): COc1ccc2c3c1O[C@H]1C[C@@H](OC(=O)c4ccccc4)C=C[C@@]31CCN(C)C2 [Gln‐1062]
- increase in mean diastolic blood pressure (healthy elderly subjects [1]; first dosing day, 11 mg): 5.1 mm Hg
- changes in blood and urinary laboratory values and ECG safety parameters (healthy elderly subjects [1]; multiple doses): did not result in clinically significant changes
- increase in systolic blood pressure (healthy elderly subjects [1]; seventh day, 5.5 mg): 7.6 mm Hg
- Adaptive tracking (healthy elderly subjects [2]; [10]): 0.520 (−0.779, 1.818) P = 0.4240 %‐point
- Adaptive tracking (healthy elderly subjects [2]; 11 mg b.i.d. intranasal 7 days): 0.318 (−0.992, 1.627) P = 0.6266 %‐point
- VVLT Delayed word recall correct (healthy elderly subjects [3]; [10]): 0.36 (−2.02, 2.73) P = 0.7624
- VVLT Delayed word recognition RT correct (healthy elderly subjects [3]; [10]): −49.93 (−166.97, 67.10) P = 0.3944 msec
- VVLT Delayed word recognition correct (healthy elderly subjects [3]; [10]): −2.60 (−6.60, 1.40) P = 0.1967
- VVLT Word recall correct 1 (healthy elderly subjects [3]; [10]): 0.36 (−1.31, 2.03) P = 0.6635
- VVLT Word recall correct 2 (healthy elderly subjects [3]; [10]): −0.45 (−2.44, 1.55) P = 0.6545
- VVLT Word recall correct 3 (healthy elderly subjects [3]; [10]): −0.12 (−2.42, 2.17) P = 0.9136
- VVLT Delayed word recall correct (healthy elderly subjects [3]; 11 mg b.i.d. intranasal 7 days): −0.73 (−3.15, 1.70) P = 0.5486
- VVLT Delayed word recognition RT correct (healthy elderly subjects [3]; 11 mg b.i.d. intranasal 7 days): −30.91 (−150.24, 88.41) P = 0.6041 msec
- VVLT Delayed word recognition correct (healthy elderly subjects [3]; 11 mg b.i.d. intranasal 7 days): −2.19 (−6.24, 1.87) P = 0.2825
- VVLT Word recall correct 1 (healthy elderly subjects [3]; 11 mg b.i.d. intranasal 7 days): 0.62 (−1.07, 2.32) P = 0.4608
- VVLT Word recall correct 2 (healthy elderly subjects [3]; 11 mg b.i.d. intranasal 7 days): −0.63 (−2.65, 1.40) P = 0.5370
- VVLT Word recall correct 3 (healthy elderly subjects [3]; 11 mg b.i.d. intranasal 7 days): −0.89 (−3.23, 1.44) P = 0.4444
- VVLT Delayed word recall correct (healthy elderly subjects [3]; 22 mg b.i.d. intranasal 7 days): 0.48 (−1.89, 2.86) P = 0.6838
- VVLT Delayed word recognition RT correct (healthy elderly subjects [3]; 22 mg b.i.d. intranasal 7 days): −120.03 (−237.07,−3.00) P = 0.0447 msec
- VVLT Delayed word recognition correct (healthy elderly subjects [3]; 22 mg b.i.d. intranasal 7 days): −0.43 (−4.43, 3.57) P = 0.8291
- VVLT Word recall correct 1 (healthy elderly subjects [3]; 22 mg b.i.d. intranasal 7 days): −0.12 (−1.79, 1.54) P = 0.8816
- VVLT Word recall correct 2 (healthy elderly subjects [3]; 22 mg b.i.d. intranasal 7 days): −0.01 (−2.00, 1.99) P = 0.9959
- VVLT Word recall correct 3 (healthy elderly subjects [3]; 22 mg b.i.d. intranasal 7 days): 0.99 (−1.30, 3.29) P = 0.3883
- effects on VVLT, eye movements and VAS mood, calmness, alertness and nausea (healthy elderly subjects [3]; compared with placebo): No significant and consistent effects
- Saccadic Inaccuracy (healthy elderly subjects [4]; [10]): 0.59 (−0.46, 1.64) P = 0.2627%
- Saccadic Peak Velocity (healthy elderly subjects [4]; [10]): −0.06 (−21.97, 21.85) P = 0.9958 deg/s
- Saccadic Reaction Time (healthy elderly subjects [4]; [10]): −0.0112 (−0.0224,−0.0001) P = 0.0481 sec
- Smooth Pursuit (healthy elderly subjects [4]; [10]): −1.28 (−5.10, 2.53) P = 0.5011%
- Saccadic Inaccuracy (healthy elderly subjects [4]; 11 mg b.i.d. intranasal 7 days): 0.20 (−0.89, 1.30) P = 0.7099%
- Saccadic Peak Velocity (healthy elderly subjects [4]; 11 mg b.i.d. intranasal 7 days): 5.03 (−17.82, 27.87) P = 0.6588 deg/s
- Saccadic Reaction Time (healthy elderly subjects [4]; 11 mg b.i.d. intranasal 7 days): −0.0018 (−0.0134, 0.0098) P = 0.7546 sec
- Smooth Pursuit (healthy elderly subjects [4]; 11 mg b.i.d. intranasal 7 days): −0.10 (−4.04, 3.84) P = 0.9597%
- Saccadic Inaccuracy (healthy elderly subjects [4]; 22 mg b.i.d. intranasal 7 days): 0.51 (−0.56, 1.58) P = 0.3393%
- Saccadic Peak Velocity (healthy elderly subjects [4]; 22 mg b.i.d. intranasal 7 days): 8.63 (−13.65, 30.91) P = 0.4379 deg/s
- Saccadic Reaction Time (healthy elderly subjects [4]; 22 mg b.i.d. intranasal 7 days): −0.0013 (−0.0126, 0.0101) P = 0.8228 sec
- Smooth Pursuit (healthy elderly subjects [4]; 22 mg b.i.d. intranasal 7 days): 2.00 (−1.88, 5.88) P = 0.3039%
- t1/2 of Gln‐1062 in plasma, mean (± SD) ([5]; 5.5 mg intranasal): 1.16 (±0.37) hour
- t1/2 of Gln‐1062 in plasma, mean (± SD) ([5]; 22 mg intranasal): 2.09 (± 0.58) hour
- median Tmax of Gln‐1062 in plasma ([5]; intranasal 5.5, 11 or 22 mg b.i.d., range 0.5 to 1.0 hour): 30 min
- Gln‐1062 concentrations in CSF ([6]; 11 mg Gln‐1062 intranasal): below the limit of quantification
- Dose‐corrected plasma and CSF concentrations of galantamine cleaved from Gln‐1062, compared with oral galantamine ([6]; 11 mg Gln‐1062 intranasal vs 16 mg oral galantamine): lower
- N‐back corr‐incorr/total 1 (healthy elderly subjects [7]; [10]): 0.026 (−0.026, 0.078) P = 0.3186
- N‐back corr‐incorr/total 2 (healthy elderly subjects [7]; [10]): −0.002 (−0.068, 0.064) P = 0.9575
- N‐back mean RT 2 back (healthy elderly subjects [7]; [10]): −45.6 (−99.3, 8.2) P = 0.0944 msec
- N‐back corr‐incorr/total 1 (healthy elderly subjects [7]; 11 mg b.i.d. intranasal 7 days): 0.027 (−0.023, 0.076) P = 0.2811
- N‐back corr‐incorr/total 2 (healthy elderly subjects [7]; 11 mg b.i.d. intranasal 7 days): −0.016 (−0.081, 0.049) P = 0.6231
- N‐back mean RT 1 back (healthy elderly subjects [7]; 11 mg b.i.d. intranasal 7 days): 6.1 (−39.6, 51.8) P = 0.7893 msec
- N‐back corr‐incorr/total 1 (healthy elderly subjects [7]; 22 mg b.i.d. intranasal 7 days): 0.020 (−0.029, 0.069) P = 0.4242
- N‐back corr‐incorr/total 2 (healthy elderly subjects [7]; 22 mg b.i.d. intranasal 7 days): 0.036 (−0.028, 0.099) P = 0.2661
- N‐back mean RT 1 back (healthy elderly subjects [7]; 22 mg b.i.d. intranasal 7 days): −24.4 (−67.1, 18.3) P = 0.2558 msec
- N‐back mean RT 2 back (healthy elderly subjects [7]; 22 mg b.i.d. intranasal 7 days): −71.4 (−126.4,−16.3) P = 0.0123 msec
- blood‐to‐brain ratio [8]: 10.2 mg/kg
- tolerability compared with 16 mg oral galantamine and other ChEIs ([9]; 22 mg): better tolerated
- sustained attention (adaptive tracking) and verbal memory (VVLT) ([9]; 5.5, 11, 22, 33 and 44 mg): dose‐dependent improvements

— article PMC7551138 (Alzheimer's & Dementia : Translational Research & Clinical …, 2020)
